biological target: Transient receptor potential cation channel subfamily V member 1 (Rattus norvegicus, UniProt O35433); assay: Antagonist activity at TRPV1 in Sprague-Dawley rat DRG neuron assessed as reduction of capsaicin-stimulated 45Ca2+ uptake; type: functional
Procedure, shortened: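 Neonatal Sprague-Dawley rat DRG neurons (all spinal levels) dissociated with collagenase/trypsin and cultured 3 days with C6 glioma-conditioned medium. Washed in HEPES (10 mM, pH 7.4) Ca/Mg-free HBSS. Exposed to 45Ca2+ plus 0.5 µM capsaicin with compound for 10 min at room temperature. Cells washed, SDS-lysed, scintillation counted.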

Transient receptor potential cation channel subfamily V member 1, sequence (O35433 whole entry): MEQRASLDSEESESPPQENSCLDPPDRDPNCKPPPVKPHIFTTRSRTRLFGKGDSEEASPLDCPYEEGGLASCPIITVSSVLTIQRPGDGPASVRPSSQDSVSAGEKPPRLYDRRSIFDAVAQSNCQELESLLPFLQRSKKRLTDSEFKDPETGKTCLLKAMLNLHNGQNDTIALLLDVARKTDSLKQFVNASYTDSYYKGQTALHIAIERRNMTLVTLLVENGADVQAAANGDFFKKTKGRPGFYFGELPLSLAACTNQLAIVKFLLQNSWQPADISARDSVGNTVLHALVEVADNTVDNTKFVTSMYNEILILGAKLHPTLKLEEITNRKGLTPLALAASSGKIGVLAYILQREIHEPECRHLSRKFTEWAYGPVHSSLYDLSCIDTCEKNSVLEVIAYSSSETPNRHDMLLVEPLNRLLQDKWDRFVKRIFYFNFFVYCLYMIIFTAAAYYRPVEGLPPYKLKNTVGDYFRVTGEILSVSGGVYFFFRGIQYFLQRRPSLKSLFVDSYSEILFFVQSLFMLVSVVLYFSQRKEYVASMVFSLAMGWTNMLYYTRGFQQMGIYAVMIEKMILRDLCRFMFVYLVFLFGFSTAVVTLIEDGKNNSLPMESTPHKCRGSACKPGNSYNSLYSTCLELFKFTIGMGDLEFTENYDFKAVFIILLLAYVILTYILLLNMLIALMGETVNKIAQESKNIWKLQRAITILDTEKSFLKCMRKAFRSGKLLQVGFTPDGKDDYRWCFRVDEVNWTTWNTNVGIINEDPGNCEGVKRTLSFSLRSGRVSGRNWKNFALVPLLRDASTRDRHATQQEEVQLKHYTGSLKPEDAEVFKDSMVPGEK

SMILES	IC50 [nM]
CS(=O)(=O)Nc1ccc(CNC(=O)CCc2ccccc2)cc1F	> 10000
CC(C)Cc1ccc(CCC(=O)NCc2ccc(NS(C)(=O)=O)c(F)c2)cc1	640
CC(C)(C)c1ccc(CNC(=O)CCc2ccc(NS(C)(=O)=O)c(F)c2)cc1	2800
CC(C)Oc1ccc(CCC(=O)NCc2ccc(NS(C)(=O)=O)c(F)c2)cc1	> 10000
CC1(c2ccc(CCC(=O)NCc3cc(F)c(NS(C)(=O)=O)c(C#N)c3)cc2)CC1	210
CS(=O)(=O)Nc1ccc(CNC(=O)/C=C/c2ccc(I)cc2)cc1F	> 10000
CC(C)(C)c1ccc(CCC(=O)NCc2cc(F)c(NS(C)(=O)=O)c(C#N)c2)cc1	85
CC(C)(C)c1cc(/C=C/C(=O)NCc2ccc(NS(C)(=O)=O)c(F)c2)c2c(c1)CCCO2	920
CC1(C)Cc2cc(CCC(=O)NCc3ccc(NS(C)(=O)=O)c(F)c3)ccc2O1	> 10000
CC(C)(C)c1cc2c(c(CCC(=O)NCc3ccc(NS(C)(=O)=O)c(F)c3)c1)OCC2	5000
CC1(C)CCC(C)(C)c2cc(CCC(=O)NCc3ccc(NS(C)(=O)=O)c(F)c3)ccc21	180
CC1(C)Cc2cc(/C=C/C(=O)NCc3ccc(NS(C)(=O)=O)c(F)c3)ccc2O1	4300
CS(=O)(=O)Nc1ccc(CNC(=O)CCc2ccc(C(F)(F)F)cc2)cc1F	4600
CS(=O)(=O)Nc1ccc(CNC(=O)CCc2ccc(Br)cc2)cc1F	> 10000

Results, then the compound that gave them:

IC50 [nM]	SMILES
2500	CS(=O)(=O)Nc1ccc(CNC(=O)CCc2cc(C(F)(F)F)cc(C(F)(F)F)c2)cc1F
200	CC(C)(C)c1cc(CCC(=O)NCc2ccc(NS(C)(=O)=O)c(F)c2)cc(C(C)(C)C)c1
> 10000	CC(C)(C)Oc1ccc(CCC(=O)NCc2ccc(NS(C)(=O)=O)c(F)c2)cc1
1400	CC1(C)CCc2cc(/C=C/C(=O)NCc3ccc(NS(C)(=O)=O)c(F)c3)ccc2O1
280	CC(C)(C)c1cc2c(c(CCC(=O)NCc3ccc(NS(C)(=O)=O)c(F)c3)c1)OCCC2
7200	CC1(C)CCc2cc(CCC(=O)NCc3ccc(NS(C)(=O)=O)c(F)c3)ccc2O1
710	CC(C)(C)c1ccc(CNC(=O)NCc2ccc(NS(C)(=O)=O)c(F)c2)cc1
1500	CC(C)(C)c1cc(/C=C/C(=O)NCc2ccc(NS(C)(=O)=O)c(F)c2)c2c(c1)CCO2
360	CS(=O)(=O)Nc1ccc(CNC(=O)CCc2ccc(CC3CC3)cc2)cc1F
170	CC(C)(C)c1ccc(CCC(=O)NCc2ccc(NS(C)(=O)=O)c(F)c2)cc1
390	CC1(c2ccc(/C=C/C(=O)NCc3ccc(NS(C)(=O)=O)c(F)c3)cc2)CC1
340	CC1(C)CCC(C)(C)c2cc(/C=C/C(=O)NCc3ccc(NS(C)(=O)=O)c(F)c3)ccc21
57	CC1(C)CCC(C)(C)c2cc(CCC(=O)NCc3cc(F)c(NS(C)(=O)=O)c(C#N)c3)ccc21
